Screens: PubChem BioAssay, several laboratories
Sampled rows, rich in hits. Any-hit rate of the full collection: about 9.4%.
SKKanGAS inh: inhibitors of SKKanGAS S. pyogenes growth in kanamycin (SK-promoter or general growth effect) | BacTiter-Glo, 6 h | inhibition, % at 7.5 µM | 300,000 tested, 1.3% active | AID 1662;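 active = mean replicate score, as percent of positive control median, at least 50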;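 note: strain carries kanamycin resistance gene driven by streptokinase promoter and grows in 40 µg/ml kanamycin; loss of luminescence reflects streptokinase promoter inhibition or plain growth inhibition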
T cruzi inh: blocks replication of Trypanosoma cruzi | inhibition, % (no concentration beside the values) | 300,000 tested, 1.4% active | T. cruzi beta-gal in NIH3T3, luminescence, 90 h;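 active = mean inhibition across valid replicates above about 55%, limit read from the data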;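 note: signal also drops with host cell toxicity which is not excluded here; higher percent means less beta-gal luminescence so fewer parasites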
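Assay system: NIH/3T3 host cells with β-galactosidase reporter T. cruzi; input: 5,000 host fibroblasts per well; compound: single 50 nL compound addition per well in DMSO; timing: ≥90 h infection period, 3 h prior cell attachment; measured by: GalScreen β-gal luminescence, detergent lysis, 60 min; evaluation: percent inhibition of parasite-derived β-gal signal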
CSC inhib: blocks cancer stem cells. cancer stem cell-like cells viability, luminescence. 300,000 tested, 1.1% active. inhibition, % at 7.5 µM. AID 2717; in the data active = inhibition above about 75%; tested in HMLE shEcad cells
L major viab: inhibitors of Leishmania major promastigote growth. inhibition, % at 10 µM. Leishmania major promastigotes, resazurin fluorescence viability. 200,000 tested, 9% active. AID 1063; in the data active = inhibition above about 50%;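 note: promastigotes grown with compound for 44 hours at 28 °C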
Mdm2 MdmX PPI: disrupts the human Mdm2-MdmX interaction; inhibition, % at 8 µM; 330,000 tested, 3% active; O15151+Q00987; SaOS-2 split-luciferase Mdm2/MdmX complementation, luminescence;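 active = inhibition of at least 50% at 8 µM in the primary screen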
Target sequence (O15151 whole entry, looked up): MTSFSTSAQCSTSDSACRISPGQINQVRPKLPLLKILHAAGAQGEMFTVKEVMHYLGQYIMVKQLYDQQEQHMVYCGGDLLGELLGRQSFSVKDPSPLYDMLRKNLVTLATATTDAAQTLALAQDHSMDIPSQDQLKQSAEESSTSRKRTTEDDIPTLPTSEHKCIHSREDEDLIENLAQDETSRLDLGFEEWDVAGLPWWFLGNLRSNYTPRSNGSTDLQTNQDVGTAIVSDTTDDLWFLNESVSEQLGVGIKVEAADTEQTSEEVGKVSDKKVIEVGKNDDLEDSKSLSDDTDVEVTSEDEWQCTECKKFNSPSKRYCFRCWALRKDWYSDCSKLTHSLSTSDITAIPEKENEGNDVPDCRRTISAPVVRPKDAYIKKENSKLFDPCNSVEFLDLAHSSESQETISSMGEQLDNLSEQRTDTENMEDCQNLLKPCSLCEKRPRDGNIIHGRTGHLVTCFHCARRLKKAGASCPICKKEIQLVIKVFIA
Target sequence (Q00987 whole entry, looked up): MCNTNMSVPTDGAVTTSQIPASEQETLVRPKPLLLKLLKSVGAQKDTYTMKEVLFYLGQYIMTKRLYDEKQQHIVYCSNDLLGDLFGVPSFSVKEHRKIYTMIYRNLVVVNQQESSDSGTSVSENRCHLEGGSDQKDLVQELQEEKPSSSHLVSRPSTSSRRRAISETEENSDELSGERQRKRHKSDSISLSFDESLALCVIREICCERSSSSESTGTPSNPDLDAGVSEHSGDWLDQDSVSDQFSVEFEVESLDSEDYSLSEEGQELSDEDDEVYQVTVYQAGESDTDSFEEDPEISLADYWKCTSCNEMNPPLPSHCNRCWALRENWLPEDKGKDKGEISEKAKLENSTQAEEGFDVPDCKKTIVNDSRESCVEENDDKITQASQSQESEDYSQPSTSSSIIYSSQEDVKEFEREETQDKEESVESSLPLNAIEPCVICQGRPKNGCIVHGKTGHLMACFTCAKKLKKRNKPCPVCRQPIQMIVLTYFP
Beta apoptosis: beta cell apoptosis inhibition. INS-1E cytokine-induced death, ATP luminescence, 48 h; percent of positive-control rescue, neutral wells zero. protection from apoptosis, % (test concentration not listed). 300,000 tested, 0.8% active. AID 435005;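 active = Every replicate reaches about 75%, or at least half do and their mean reaches it too, limit read from the data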;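 note: higher means more ATP so stronger rescue from cytokine killing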
Numbers stand for hits; - = inactive; . = no result shown.

SMILES | SKKanGAS inh | T cruzi inh | CSC inhib | L major viab | Mdm2 MdmX PPI | Beta apoptosis
O=S(=O)(NC1CCCCC1Nc1ccc(Cl)cc1)c1ccccc1 (stereo unspecified) | - | - | - | 91 | - | -
CCOC(=O)c1ccccc1-c1cn2cc(Cl)ccc2n1 | - | - | - | - | - | -
CCCCCCCNC(=O)C1(CC2CC(c3cccc(Br)c3)=NO2)CCN(C(=O)c2ccccc2)CC1 (stereo unspecified) | - | 61.3 | - | . | - | -
CCc1ccc(OCC(=O)NNC(=O)c2cc(S(=O)(=O)N(C)C)ccc2N2CCCC2)cc1 | - | - | - | . | - | -
COc1cccc(NC(=O)CCCCCN2C(=O)[C@@H]3Cc4ccccc4CN3C2=O)c1 | - | - | - | . | - | -
CC(C)(Cc1ccccc1)/[N+]([O-])=C\c1ccccc1 | - | - | - | . | - | -
CSc1ccc(/C=C/C(=O)OCC(=O)NC2CCS(=O)(=O)C2)cc1 (stereo unspecified) | . | . | . | . | - | -
COc1ccccc1C(=O)N/C(=C\c1ccc(Br)cc1)C(=O)NCC(=O)O | - | - | - | 57 | - | -
CNc1ccc(C(=O)OCC(=O)NC(=O)NC2CCCC2)cc1[N+](=O)[O-] | . | . | - | . | - | -
COC(=O)c1cc(NC(=O)CC2SC(=Nc3ccccc3)N(CCc3c[nH]c4ccccc34)C2=O)cc(C(=O)OC)c1 (stereo unspecified) | - | 67.2 | - | 99.2 | - | -
COc1ccc(-c2csc(Nc3ccc(C)cn3)n2)cc1 | - | - | - | - | - | -
N#CCC1c2ccccc2CCN1C(=O)Nc1cccc(Cl)c1 (stereo unspecified) | - | - | . | 63.2 | - | -
O=C(CSc1cccs1)Nc1cccc2ccccc12 | - | - | - | 63.7 | - | -
OCCN1CCN(CC(O)COc2ccc3ccccc3c2)CC1 (stereo unspecified) | - | - | . | 91 | - | -
O=C(OC(C(=O)c1c[nH]c2ccccc12)c1ccccc1)c1cnccn1 (stereo unspecified) | - | - | - | . | - | -
Cc1cccc(CCN(C(=O)Cc2cccs2)C(C(=O)NC2CCCCC2)c2cccnc2)c1 (stereo unspecified) | - | - | - | - | - | -
Cc1ccc(C(CNS(=O)(=O)c2ccc([N+](=O)[O-])cc2)N2CCN(C)CC2)cc1 (stereo unspecified) | - | 58 | - | . | - | -
Cc1ccc(-c2ccc(/C=N/n3cnnc3)o2)cc1Cl | - | - | - | 71 | - | -
CCCCCCCCCC(=O)N/N=C(\C)c1cccnc1 | - | 62.4 | - | - | - | -
COc1ccccc1CCNC(=O)CSc1nnc2ccc(-c3ccncc3)nn12 | - | - | - | - | - | -
COc1ccc(-c2cc(C3CCN(c4cc(Cl)nc(N)n4)CC3)[nH]n2)cc1 | - | - | - | - | - | -
Cc1cc(C(=O)Nc2ccon2)ccc1[N+](=O)[O-] | - | . | - | . | - | .
COc1cc2c(cc1NS(=O)(=O)N1CCCC1)oc1ccccc12 | - | - | . | 100 | - | .
CCc1ccc(C(=O)C(C)OC(=O)Cn2[nH]c(=O)c3ccccc3c2=O)cc1 (stereo unspecified) | . | . | - | . | - | -
O=C(Nc1ccc(Cl)cc1)N[C@@H]1c2c(ccc3ccccc23)OC[C@@H]1CO | 60 | - | - | - | - | -
SMILES | SKKanGAS inh | T cruzi inh | CSC inhib | L major viab | Mdm2 MdmX PPI | Beta apoptosis
O=C(COc1ccc(S(=O)(=O)NC2CCCCC2)cc1)N1CCN(c2ccc(F)cc2)CC1 | . | . | - | - | - | -
COc1ccc(CN2CCCC(CO)(Cc3cccc(Cl)c3)C2)cc1OC (stereo unspecified) | - | 55 | - | . | - | -
O=C(c1cnc(-c2ccccc2)s1)c1ccc(Cl)cc1Cl | 57.2 | - | - | - | - | -
Cc1ccccc1-n1c(SCC(=O)c2c(N)n(C3CC3)c(=O)[nH]c2=O)nnc1N1CCOCC1 | . | . | . | . | - | -
CCOc1ccc(CNCc2cccnc2)cc1 | - | - | - | 90 | - | -
O=C(O)CN1C(=O)/C(=C\c2cc(Br)ccc2OCc2ccccc2Cl)SC1=S | 95 | - | 97 | . | - | -
Cc1cccc2nc(CNC(=O)CC3C(=O)NCCN3Cc3cccc(F)c3)cn12 (stereo unspecified) | - | 58 | - | . | - | -
